Columns and labels:
[1] = target: Replicase polyprotein 1ab (Severe acute respiratory syndrome coronavirus 2) (UniProt P0DTD1); assay: Inhibition of recombinant SARS-CoV-2 3CLpro expressed in Escherichia coli NiCo21(DE3) assessed as residual activity at 500 uM using DABCYL-KTSAVLQSGFRKME-EDANS as substrate preincubated for 30 mins followed by substrate addition and measured by FRET assay relative to control
Method in brief: (§1)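 Kinetic fluorescence read-out of cleavage of a FRET substrate carrying a DABCYL–EDANS pair. Compounds were tested at 500–625 μM, and <50% residual activity was taken as the activity threshold. To exclude false positives, absorbance at the excitation and emission wavelengths and autofluorescence of the compounds were measured.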

[2] = Redox activity of compound assessed as redox index at 10 uM measured by resazurin assay; format: physicochemical
Method in brief: (§2)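 Free radicals formed by redox cycling with DTT detected with resazurin by fluorimetric read-out. Spectral interference checked.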

[3] = target: Replicase polyprotein 1ab (Severe acute respiratory syndrome coronavirus 2) (UniProt P0DTD1); assay: Inhibition of recombinant SARS-CoV-2 3CLpro expressed in Escherichia coli NiCo21(DE3) assessed as residual activity at 500 uM using DABCYL-KTSAVLQSGFRKME-EDANS as substrate preincubated for 30 mins in presence of 1mM DTT followed by substrate addition and measured by FRET assay relative to control; method in brief: as §1
[4] = Redox activity of compound assessed as redox index at 100 uM in presence of 1 mM DTT measured by HRP-PR assay; format: physicochemical
Method in brief: (§3)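 H2O2 from redox cycling, with or without DTT, detected with horseradish peroxidase-phenol red (HRP-PR).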

[5] = target: UDP-N-acetylglucosamine 1-carboxyvinyltransferase (Escherichia coli K-12) (UniProt P0A749); assay: Inhibition of recombinant Escherichia coli MurA assessed as residual activity at 500 uM using UDP-N-acetylglucosamine as substrate and measured by malachite green based colorimetric assay relative to control
Method in brief: (§4)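 Screened at 500–625 μM with malachite green colorimetric read-out. Activity threshold was <50% residual activity.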

[6] = target: D-alanine--D-alanine ligase B (Escherichia coli K-12) (UniProt P07862); assay: Inhibition of recombinant Escherichia coli DdlB assessed as residual activity at 500 uM using D-alanine as substrate incubated for 20 mins and measured by malachite green based colorimetric assay relative to control; method in brief: as §4
[7] = target: UDP-N-acetylglucosamine 1-carboxyvinyltransferase (Escherichia coli K-12) (UniProt P0A749); assay: Inhibition of recombinant Escherichia coli MurA assessed as residual activity at 500 uM using UDP-N-acetylglucosamine as substrate preincubated for 30 mins followed by substrate addition and measured by malachite green based colorimetric assay relative to control
Method in brief: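 E. coli MurA at 500–625 μM with 30 min preincubation before substrate addition. Malachite green colorimetric read-out. Activity threshold was <50% residual activity.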

[8] = Redox activity of compound assessed as redox index at 100 uM measured by H2DCFDA assay; format: physicochemical
Method in brief: (§5)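 Reactive oxygen species, with or without the reducing agent TCEP, detected with the fluorescent probe H2DCFDA. Compound spectral interference (autofluorescence) checked under the assay conditions.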

[9] = tested on: Mycobacterium tuberculosis; assay: Inhibition of Mycobacterium tuberculosis MetAP1a assessed as residual activity at 625 uM using L-methionine 7-amido-4-methylcoumarin as fluorogenic substrate and measured by fluorescence based assay
Method in brief: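 Kinetic fluorescence assay in which the enzyme hydrolyses L-methionine 7-amido-4-methylcoumarin to fluorescent 7-amino-4-methylcoumarin. Compounds were tested at 500–625 μM, and activity was called at <50% residual activity. Spectral interference was checked by measuring absorbance at the excitation and emission wavelengths and compound autofluorescence.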

[10] = Redox activity of compound assessed as redox index at 100 uM in presence of 100 uM TCEP measured by H2DCFDA assay; format: physicochemical; method in brief: as §5
[11] = target: UDP-N-acetylglucosamine 1-carboxyvinyltransferase (Escherichia coli K-12) (UniProt P0A749); assay: Inhibition of recombinant Escherichia coli MurA assessed as residual activity at 500 uM using UDP-N-acetylglucosamine as substrate preincubated for 30 mins in presence of 1 mM DTT followed by substrate addition and measured by malachite green based colorimetric assay relative to control
[12] = Redox activity of compound assessed as redox index at 1 uM measured by resazurin assay; format: physicochemical; method in brief: as §2
[13] = Redox activity of compound assessed as redox index at 100 uM measured by HRP-PR assay; format: physicochemical; method in brief: as §3
[14] = Aqueous stability of the compound at pH 7.4 measured after 60 mins by spectrophotometric analysis; format: physicochemical; conditions: buffer, pH 7.4, 1 h
Method in brief: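 Followed by spectrophotometry as changes in the compound absorption spectrum over time in 50 mM Tris-HCl pH 7.4, 0.5 mM EDTA, read after 60 min in 96-well microplate format. Compounds with low absorbance were not evaluated.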

Chain of UDP-N-acetylglucosamine 1-carboxyvinyltransferase (Escherichia coli K-12) (P0A749 whole entry): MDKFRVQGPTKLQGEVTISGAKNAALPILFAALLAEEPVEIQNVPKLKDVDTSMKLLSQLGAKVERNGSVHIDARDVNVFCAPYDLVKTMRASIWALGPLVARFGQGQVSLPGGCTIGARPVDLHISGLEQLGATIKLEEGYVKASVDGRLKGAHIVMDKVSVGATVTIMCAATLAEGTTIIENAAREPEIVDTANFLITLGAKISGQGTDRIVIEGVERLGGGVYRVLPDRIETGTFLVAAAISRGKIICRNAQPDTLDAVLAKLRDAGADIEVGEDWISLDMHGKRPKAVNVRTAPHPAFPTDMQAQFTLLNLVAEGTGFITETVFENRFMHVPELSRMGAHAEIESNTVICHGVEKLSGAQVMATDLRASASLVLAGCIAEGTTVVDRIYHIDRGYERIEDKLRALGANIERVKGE

Row | Structure (SMILES) | Activity [1] [%] | Activity_index [2] | Activity [3] [%] | Activity_index [4] | Activity [5] [%] | Activity [6] [%] | Activity [7] [%] | Activity_index [8] | Activity [9] [%] | Activity_index [10] | Activity [11] [%] | Activity_index [12] | Activity_index [13] | Stability [14]
1 | O=C(O)Cc1csc(Br)n1 | 77.1 | 1 | 68.6 | 1 | 105 | 103 | 72.1 | 0.9 | 86.1 | 1 | 106 | 0.9 | 1 | 
2 | Cc1nc(C(=O)O)cs1 | 3.4 | 1 | 78.7 | 1 | 7.2 | 92 | 1.6 | 0.9 | 73.9 | 1.6 | 105 | 0.9 | 1 | Stable
3 | Nc1ccc(S(=O)(=O)Nc2nccs2)cc1 [SULFATHIAZOLE] | 71.7 | 1 | 74.2 | 1 | 96.5 | 94 | 82.3 | 1.2 | 94 | 1.1 | 100 | 0.9 | 1 | Stable
4 | CNc1nnc(C(F)(F)F)s1 | 147 | 1 | 82.3 | 1 | 99.5 | 98 | 113 | 1.2 | 101 | 1.1 | 102 | 1 | 1 | Stable
5 | Nc1nnc(C(F)(F)F)s1 | 66.8 | 1 | 82.9 | 1 | 56.9 | 100 | 18 | 1 | 142 | 0.9 | 101 | 0.9 | 1 | Stable
6 | Cc1nc(Br)sc1C(=O)O | 100 | 0.9 | 92.9 | 1 | 72.4 | 94 | 18.5 | 1.2 | 43.4 | 1.1 | 102 | 0.9 | 1 | Stable
7 | CCOC(=O)c1cnc(Br)s1 | 10.2 | 1 | 66.4 | 1 | 60.1 | 90 | 14.9 | 0.9 | 92.3 | 1.1 | 103 | 0.9 | 1 | Stable
8 | Cc1nnc(N)s1 | 121 | 0.9 | 81.9 | 1 | 92.9 | 98 | 89.5 | 1 | 114 | 1 | 99.4 | 0.9 | 1 | Stable
9 | Fc1ccc(-c2csc(Br)n2)cc1F | 85.1 | 0.9 | 78.9 | 1 | 89.1 | 136 | 12 | 0.8 | 84.4 | 0.9 | 81.9 | 0.9 | 1 | Unstable
10 | N#Cc1cnc(NC(=O)CC(=O)O)s1 | 93.5 | 1 | 79.7 | 1 | 72.3 | 96 | 20.3 | 0.7 | 146 | 0.8 | 109 | 0.9 | 1 | Stable
11 | Clc1nccs1 | 23.1 | 0.9 | 73.8 | 1 | 18.9 | 93 | 0.8 | 1 | 122 | 0.9 | 107 | 1 | 1 | Stable
12 | O=C(O)c1csc(Br)n1 | 73.6 | 0.9 | 73.7 | 1 | 102 | 92 | 96 | 1 | 81.7 | 1 | 101 | 0.9 | 1 | Stable
13 | O=C(O)c1nc(Br)cs1 | 88.3 | 0.9 | 85.1 | 1 | 97.3 | 84 | 90 | 1 | 111 | 0.9 | 106 | 0.9 | 1 | 
14 | Brc1cscn1 | 91.4 | 1 | 80.1 | 1 | 100 | 97 | 106 | 0.8 | 83.5 | 0.8 | 102 | 0.9 | 1 | 
15 | Nc1nc(-c2ccncc2)cs1 | 91.9 | 1 | 77.8 | 1 | 86.7 | 96 | 56.7 | 1.1 | 110 | 1.2 | 103 | 1 | 0.8 | Stable
16 | CCOC(=O)Cc1csc(Br)n1 | 72 | 0.9 | 70.8 | 1 | 86.7 | 95 | 66.7 | 1 | 89.6 | 0.9 |  | 0.9 | 1 | 
17 | CC(=O)c1nc(C)cs1 | 106 | 0.9 | 78.4 | 1 | 102 | 92 | 93.9 | 1 | 136 | 0.8 | 93.5 | 0.9 | 1 | 
